Measurements: ChEMBL document CHEMBL4190394, “Discovery of Novel Pazopanib-Based HDAC and VEGFR Dual Inhibitors Targeting Cancer Epigenetics and Angiogenesis Simultaneously” (J Med Chem, 2018)
Calls of active or inactive are those of the source. The rule behind the calls is not given here.

What was measured:
[1] = Clearance in Sprague-Dawley rat at 2 mg/kg, iv by LC-MS/MS analysis; format: ADME, organism-based; conditions: in vivo
How it was run: (§1)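 Sprague–Dawley rats (N = 6) dosed with the hydrochloride salt, 2 mg/kg IV or 10 mg/kg PO. Jugular vein blood drawn at set time points and kept on ice. Plasma separated by centrifugation, stored at -80 °C, and quantified by LC-MS/MS.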

[2] = tested on: MOLT-4; assay: Antiproliferative activity against human MOLT4 cells after 72 hrs by MTT assay; format: functional, cell-based; conditions: MOLT-4, 72 h
[3] = Cmax in Sprague-Dawley rat at 2 mg/kg, iv by LC-MS/MS analysis; format: ADME, organism-based; set-up: dose 2 mg/kg, route intravenous; conditions: in vivo; how it was run: as §1
[4] = tested on: HT-29; assay: Antitumor activity against human HT-29 cells xenografted in BALB/c nu mouse assessed as tumor growth inhibition at 50 mg/kg, po administered for 25 consecutive days measured every 3 days during compound dosing relative to control; format: functional; conditions: HT-29, po, read-out: TGI
How it was run: (§2)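 HT-29 cells (1×10^7) implanted s.c. in right flank of male BALB/c-nu mice aged 5–6 weeks. At about 100 mm³ (day 10), mice randomized 6 per group and dosed orally for 25 consecutive days. Controls received PBS with 5% DMSO. T/C is mean RTV (Vt/V0) treated over control. TGI taken from final tumor weights. Student's two-tailed t test.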

[5] = target: Histone deacetylase 1/2/3 (Homo sapiens) (UniProt Q13547+O15379+Q92769); conditions: HeLa, at 1 µM
[6] = tested on: HT-29; assay: Antiproliferative activity against human HT-29 cells after 72 hrs by MTT assay; format: functional, cell-based; conditions: HT-29, 72 h
[7] = Oral bioavailability in Sprague-Dawley rat at 10 mg/kg by LC-MS/MS analysis; format: ADME, organism-based; conditions: in vivo; how it was run: as §1
[8] = tested on: HT-29; assay: Antitumor activity against human HT-29 cells xenografted in BALB/c nu mouse assessed as tumor growth level at 50 mg/kg, po administered for 25 consecutive days measured every 3 days during compound dosing relative to control; format: functional; how it was run: as §2
[9] = Half life in Sprague-Dawley rat at 2 mg/kg, iv by LC-MS/MS analysis; format: ADME, organism-based; conditions: in vivo; how it was run: as §1
[10] = target: Histone deacetylase; format: protein assay, Homo sapiens
[11] = tested on: HT-1080; assay: Antiproliferative activity against human HT1080 cells after 72 hrs by MTT assay; format: functional, cell-based; conditions: HT-1080, 72 h
[12] = tested on: Thoracic aorta; assay: Antiangiogenic activity in Sprague-Dawley rat thoracic aorta ring assessed as reduction in micro-vessel growth at 5 uM treated every day for 6 days by matrigel-based inverted microscopic analysis relative to control; format: functional, tissue-based
How it was run: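 Aortas taken from 4–6-week-old Sprague–Dawley rats, cut into 1-mm rings and embedded in Matrigel. Rings held 30 min at 37 °C, 5% CO2, then treated daily for 6 days with compound or 0.5% DMSO vehicle. Microvessel outgrowth photographed on day 7 at ×200. Three independent experiments.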

[13] = target: T1, Vascular endothelial growth factor receptor 2 (Homo sapiens, UniProt P35968); assay: Inhibition of VEGFR-2 (unknown origin) at 0.2 uM after 40 mins by kinase-Glo assay relative to control
T1 sequence (P35968 whole entry): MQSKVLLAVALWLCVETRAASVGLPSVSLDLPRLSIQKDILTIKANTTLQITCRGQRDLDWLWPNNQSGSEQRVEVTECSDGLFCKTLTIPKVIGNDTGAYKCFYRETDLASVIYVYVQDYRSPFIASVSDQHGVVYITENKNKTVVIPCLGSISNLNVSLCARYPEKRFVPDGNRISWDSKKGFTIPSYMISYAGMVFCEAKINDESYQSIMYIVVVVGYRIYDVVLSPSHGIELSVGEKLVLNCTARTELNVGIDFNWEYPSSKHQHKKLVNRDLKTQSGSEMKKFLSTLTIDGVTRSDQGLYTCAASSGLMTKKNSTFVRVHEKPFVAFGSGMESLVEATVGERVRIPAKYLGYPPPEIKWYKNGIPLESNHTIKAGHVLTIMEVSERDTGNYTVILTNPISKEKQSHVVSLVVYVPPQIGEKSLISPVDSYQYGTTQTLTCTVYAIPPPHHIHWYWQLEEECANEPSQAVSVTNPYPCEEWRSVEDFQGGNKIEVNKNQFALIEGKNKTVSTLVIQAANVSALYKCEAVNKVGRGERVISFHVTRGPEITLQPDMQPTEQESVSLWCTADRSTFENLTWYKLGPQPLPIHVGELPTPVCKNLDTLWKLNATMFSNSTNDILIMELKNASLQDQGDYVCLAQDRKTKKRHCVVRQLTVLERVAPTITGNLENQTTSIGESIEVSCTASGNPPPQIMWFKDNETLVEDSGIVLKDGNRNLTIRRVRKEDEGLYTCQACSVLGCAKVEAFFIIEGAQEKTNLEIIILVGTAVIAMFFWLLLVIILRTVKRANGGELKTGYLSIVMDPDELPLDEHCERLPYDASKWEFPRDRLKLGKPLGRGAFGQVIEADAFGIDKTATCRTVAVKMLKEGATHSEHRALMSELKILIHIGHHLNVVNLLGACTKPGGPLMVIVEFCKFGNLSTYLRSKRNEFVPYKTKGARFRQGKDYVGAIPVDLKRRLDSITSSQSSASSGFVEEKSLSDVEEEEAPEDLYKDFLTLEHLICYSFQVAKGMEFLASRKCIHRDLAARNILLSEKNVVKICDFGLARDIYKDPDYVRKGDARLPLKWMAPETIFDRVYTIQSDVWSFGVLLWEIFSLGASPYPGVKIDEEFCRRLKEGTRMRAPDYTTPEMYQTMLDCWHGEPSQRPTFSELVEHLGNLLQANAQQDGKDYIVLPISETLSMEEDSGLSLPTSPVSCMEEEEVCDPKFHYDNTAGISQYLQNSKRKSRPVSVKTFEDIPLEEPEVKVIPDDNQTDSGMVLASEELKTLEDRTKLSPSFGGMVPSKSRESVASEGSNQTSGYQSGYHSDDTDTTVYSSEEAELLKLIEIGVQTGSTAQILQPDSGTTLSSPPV
How it was run: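 VEGFR-2 tested at a single 200 nM concentration in a Kinase-Glo assay. Compound, kinase, substrate and ATP incubated 40 min at room temperature, then Kinase-Glo reagent added for 15 min and luminescence read. Inhibition rate reported. Replicates n ≥ 2.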

[14] = tested on: HUVEC; assay: Antiangiogenic activity in human HUVEC cells assessed as reduction in capillary-like tubular network formation at 0.1 uM after 6 hrs by phase-contrast microscopy; format: functional, cell-based
How it was run: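 HUVECs trypsinized and seeded at 40000/well on Matrigel polymerized 0.5 h at 37 °C. Cells held 6 h at 37 °C in M199 with 5% FBS, with compound or DMSO. Tube formation viewed and photographed by phase-contrast microscopy at 200 magnification. Three independent experiments.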

[15] = tested on: ACHN; assay: Antiproliferative activity against human ACHN cells after 72 hrs by MTT assay; format: functional, cell-based
[16] = MRT (0 to t) in Sprague-Dawley rat at 10 mg/kg, po by LC-MS/MS analysis; format: ADME, organism-based; conditions: in vivo; how it was run: as §1
[17] = target: Histone deacetylase 3 (Homo sapiens, UniProt O15379)
Histone deacetylase 3, sequence (O15379 whole entry): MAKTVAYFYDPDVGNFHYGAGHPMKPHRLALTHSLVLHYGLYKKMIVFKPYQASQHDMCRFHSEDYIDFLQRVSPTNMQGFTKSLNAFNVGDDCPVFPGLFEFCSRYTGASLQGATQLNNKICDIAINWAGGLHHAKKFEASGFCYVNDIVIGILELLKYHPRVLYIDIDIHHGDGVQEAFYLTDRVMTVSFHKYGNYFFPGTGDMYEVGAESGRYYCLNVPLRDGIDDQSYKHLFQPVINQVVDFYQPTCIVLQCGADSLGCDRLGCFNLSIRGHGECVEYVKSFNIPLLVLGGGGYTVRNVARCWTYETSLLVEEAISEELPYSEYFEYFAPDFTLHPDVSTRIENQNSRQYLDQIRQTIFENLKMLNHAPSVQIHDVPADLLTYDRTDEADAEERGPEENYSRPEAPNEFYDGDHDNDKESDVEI

[18] = AUC (0 to t) in Sprague-Dawley rat at 10 mg/kg, po by LC-MS/MS analysis; format: ADME, organism-based; conditions: in vivo
[19] = MRT (0 to t) in Sprague-Dawley rat at 2 mg/kg, iv by LC-MS/MS analysis; format: ADME, organism-based; conditions: in vivo; how it was run: as §1
[20] = Tmax in Sprague-Dawley rat at 10 mg/kg, po by LC-MS/MS analysis; format: ADME, organism-based; conditions: in vivo; how it was run: as §1
[21] = tested on: PC-3; assay: Antiproliferative activity against human PC3 cells after 72 hrs by MTT assay; format: functional, cell-based; conditions: PC-3, 72 h
[22] = tested on: Mus musculus; assay: Toxicity in nu BALB/c mouse xenografted with human HT-29 cells assessed as reduction in body weight at 50 mg/kg , po administered for 25 consecutive days measured every day during compound dosing; format: organism-based; conditions: in vivo
[23] = target: Vascular endothelial growth factor receptor 3 (Homo sapiens, UniProt P35916); assay: Inhibition of VEGFR-3 (unknown origin) after 40 mins by kinase-Glo assay
Vascular endothelial growth factor receptor 3, sequence (P35916 whole entry): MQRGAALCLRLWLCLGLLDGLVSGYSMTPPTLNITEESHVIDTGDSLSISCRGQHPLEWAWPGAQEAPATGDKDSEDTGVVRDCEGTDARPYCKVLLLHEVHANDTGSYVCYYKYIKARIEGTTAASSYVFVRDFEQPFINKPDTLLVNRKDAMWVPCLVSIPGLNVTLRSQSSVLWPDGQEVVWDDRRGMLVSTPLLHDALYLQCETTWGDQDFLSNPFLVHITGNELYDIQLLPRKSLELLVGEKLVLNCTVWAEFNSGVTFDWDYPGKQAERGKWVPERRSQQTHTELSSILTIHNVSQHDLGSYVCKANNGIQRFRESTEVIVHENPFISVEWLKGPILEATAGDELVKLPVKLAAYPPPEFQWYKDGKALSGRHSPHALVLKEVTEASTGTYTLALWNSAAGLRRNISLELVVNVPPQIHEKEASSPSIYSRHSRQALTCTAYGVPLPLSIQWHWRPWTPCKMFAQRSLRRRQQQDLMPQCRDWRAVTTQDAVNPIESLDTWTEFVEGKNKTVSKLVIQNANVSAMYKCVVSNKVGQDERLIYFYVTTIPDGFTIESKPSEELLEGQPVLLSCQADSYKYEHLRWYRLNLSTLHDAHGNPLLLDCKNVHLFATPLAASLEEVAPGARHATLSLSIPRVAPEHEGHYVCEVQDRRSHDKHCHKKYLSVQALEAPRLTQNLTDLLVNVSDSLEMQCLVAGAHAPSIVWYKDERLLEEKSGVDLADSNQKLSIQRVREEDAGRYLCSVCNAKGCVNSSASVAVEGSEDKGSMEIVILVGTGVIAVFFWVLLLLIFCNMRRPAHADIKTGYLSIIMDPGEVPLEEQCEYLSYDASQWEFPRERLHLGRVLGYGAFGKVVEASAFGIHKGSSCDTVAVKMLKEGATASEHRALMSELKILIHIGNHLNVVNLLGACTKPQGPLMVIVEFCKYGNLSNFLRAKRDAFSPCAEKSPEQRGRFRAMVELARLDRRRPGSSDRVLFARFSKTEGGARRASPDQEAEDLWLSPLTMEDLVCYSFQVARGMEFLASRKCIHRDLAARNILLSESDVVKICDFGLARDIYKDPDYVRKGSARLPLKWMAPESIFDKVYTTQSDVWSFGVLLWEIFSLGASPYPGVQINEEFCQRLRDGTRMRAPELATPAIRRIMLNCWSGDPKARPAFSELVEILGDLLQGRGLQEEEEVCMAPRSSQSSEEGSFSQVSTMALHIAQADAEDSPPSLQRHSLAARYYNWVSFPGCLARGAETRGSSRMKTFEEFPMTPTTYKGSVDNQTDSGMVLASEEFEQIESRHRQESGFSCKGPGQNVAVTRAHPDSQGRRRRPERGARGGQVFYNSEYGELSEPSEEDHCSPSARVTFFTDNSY

[24] = tested on: HEL; assay: Antiproliferative activity against human HEL cells after 72 hrs by MTT assay; format: functional, cell-based
[25] = Tmax in Sprague-Dawley rat at 2 mg/kg, iv by LC-MS/MS analysis; format: ADME, organism-based; conditions: in vivo; how it was run: as §1
[26] = target: T1, Vascular endothelial growth factor receptor 2; assay: Inhibition of VEGFR-2 (unknown origin) after 40 mins by kinase-Glo assay
How it was run: (§3)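 Kinase-Glo luminescent assay run by a contract lab. Compound, kinase, substrate and ATP diluted in kinase buffer and incubated 40 min at room temperature. IC50 obtained by nonlinear regression of normalized dose–response.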

[27] = AUC (0 to t) in Sprague-Dawley rat at 2 mg/kg, iv by LC-MS/MS analysis; format: ADME, organism-based; conditions: in vivo; how it was run: as §1
[28] = tested on: AGS; assay: Antiproliferative activity against human AGS cells after 72 hrs by MTT assay; format: functional, cell-based
[29] = target: Vascular endothelial growth factor receptor 1 (Homo sapiens, UniProt P17948); assay: Inhibition of VEGFR-1 (unknown origin) after 40 mins by kinase-Glo assay; how it was run: as §3
[30] = target: Mast/stem cell growth factor receptor Kit (Homo sapiens, UniProt P10721); assay: Inhibition of C-kit (unknown origin) after 40 mins by kinase-Glo assay; how it was run: as §3
[31] = target: Platelet-derived growth factor receptor beta (Homo sapiens, UniProt P09619); assay: Inhibition of PDGFRbeta (unknown origin) after 40 mins by kinase-Glo assay; how it was run: as §3
Platelet-derived growth factor receptor beta, sequence (P09619 whole entry): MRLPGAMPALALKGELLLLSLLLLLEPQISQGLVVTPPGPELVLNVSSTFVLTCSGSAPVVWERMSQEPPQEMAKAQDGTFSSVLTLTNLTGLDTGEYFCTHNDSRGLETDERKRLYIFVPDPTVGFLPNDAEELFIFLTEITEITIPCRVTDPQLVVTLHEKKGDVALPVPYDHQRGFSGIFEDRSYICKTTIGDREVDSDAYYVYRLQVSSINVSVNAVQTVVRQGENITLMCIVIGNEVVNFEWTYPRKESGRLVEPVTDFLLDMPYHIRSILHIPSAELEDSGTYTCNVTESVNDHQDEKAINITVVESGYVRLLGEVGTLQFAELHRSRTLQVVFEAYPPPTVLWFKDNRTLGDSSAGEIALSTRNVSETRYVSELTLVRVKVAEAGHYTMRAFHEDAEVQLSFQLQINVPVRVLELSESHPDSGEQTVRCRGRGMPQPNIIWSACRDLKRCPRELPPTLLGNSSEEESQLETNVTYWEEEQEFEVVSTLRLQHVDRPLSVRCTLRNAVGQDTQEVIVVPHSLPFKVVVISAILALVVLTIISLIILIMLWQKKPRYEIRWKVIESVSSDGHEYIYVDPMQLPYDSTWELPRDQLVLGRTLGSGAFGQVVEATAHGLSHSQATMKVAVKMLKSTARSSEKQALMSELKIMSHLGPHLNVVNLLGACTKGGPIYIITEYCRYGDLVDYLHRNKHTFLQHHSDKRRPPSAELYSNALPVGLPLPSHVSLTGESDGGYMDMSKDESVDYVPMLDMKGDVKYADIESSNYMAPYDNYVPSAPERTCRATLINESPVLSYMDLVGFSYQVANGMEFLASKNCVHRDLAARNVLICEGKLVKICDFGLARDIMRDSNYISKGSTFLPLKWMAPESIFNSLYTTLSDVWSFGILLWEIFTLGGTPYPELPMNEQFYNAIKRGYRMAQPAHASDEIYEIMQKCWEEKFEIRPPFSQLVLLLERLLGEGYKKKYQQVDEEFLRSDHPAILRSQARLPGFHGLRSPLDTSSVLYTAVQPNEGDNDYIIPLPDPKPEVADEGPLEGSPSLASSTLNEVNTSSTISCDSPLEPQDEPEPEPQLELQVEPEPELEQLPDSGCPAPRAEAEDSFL

[32] = target: T1, Vascular endothelial growth factor receptor 2; assay: Inhibition of VEGF-stimulated VEGFR2 phosphorylation in human HUVEC cells at 100 nM preincubated for 2 hrs followed by VEGF stimulation by Western blot analysis; format: cell-based
How it was run: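 HUVECs pretreated 2 h with compound or DMSO, then stimulated with VEGF (50 ng/ml). Cells lysed in ice-cold RIPA and protein measured by BCA. Lysates run on SDS-PAGE and immunoblotted for phospho-VEGFR-2, with total VEGFR-2 as loading control. Detection by ECL.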

[33] = target: Histone deacetylase 2 (Homo sapiens, UniProt Q92769)
Histone deacetylase 2, sequence (Q92769 whole entry): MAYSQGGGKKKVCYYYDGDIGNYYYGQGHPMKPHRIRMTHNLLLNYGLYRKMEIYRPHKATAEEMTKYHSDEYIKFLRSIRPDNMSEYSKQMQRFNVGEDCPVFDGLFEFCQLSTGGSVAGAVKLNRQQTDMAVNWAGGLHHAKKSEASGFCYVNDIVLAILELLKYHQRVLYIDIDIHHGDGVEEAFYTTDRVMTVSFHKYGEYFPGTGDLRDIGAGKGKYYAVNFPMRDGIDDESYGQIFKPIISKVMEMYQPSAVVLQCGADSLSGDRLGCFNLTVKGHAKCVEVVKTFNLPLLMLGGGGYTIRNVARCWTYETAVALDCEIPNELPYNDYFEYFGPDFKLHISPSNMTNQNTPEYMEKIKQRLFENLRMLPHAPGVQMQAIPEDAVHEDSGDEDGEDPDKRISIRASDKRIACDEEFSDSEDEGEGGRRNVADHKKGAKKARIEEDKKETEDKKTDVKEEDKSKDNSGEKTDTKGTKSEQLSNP

clearance [1]: 14.6 mL/min/kg | IC50 [2]: 940 nM | Cmax [3]: 2780 ng/mL | inhibition [5]: Active | IC50 [6]: 1070 nM | bioavailability [7]: 72% | half-life [9]: 1.64 h | IC50 [10]: 4600 nM | IC50 [11]: > 5000 nM | inhibition [13]: 100% | IC50 [15]: > 5000 nM | MRT last [16]: 2.54 h | IC50 [17]: 430 nM | AUC(0-t) [18]: 8570 ng·h/mL | MRT last [19]: 1.13 h | Tmax [20]: 0.5 h | IC50 [21]: 2380 nM | IC50 [23]: 46 nM | Tmax [25]: 4.8 min | IC50 [26]: 37 nM | AUC(0-t) [27]: 2380 ng·h/mL | IC50 [28]: > 5000 nM | IC50 [29]: 22 nM | IC50 [30]: 125 nM | IC50 [31]: 88 nM | inhibition [32]: Active | IC50 [33]: 910 nM
Structure (SMILES): Cc1c2ccc(N(C)c3ccnc(Nc4ccc(C(=O)Nc5ccccc5N)cc4)n3)cc2nn1C
inhibition in vivo at 50 mg/kg [4]: 40% | T/C [8]: 65% | Activity [12]: Active | Activity [14]: Active | Activity [22]: Non-Toxic | IC50 [24]: 1520 nM
